Compound activity from PubChem.
Compounds with a hit are over-represented: about 2.9% of the library has one in this group of screens.
CHO-K1 Ca ag: counter-screen for M1 agonists: effect in parental CHO-K1 cells; Fluo-8 calcium fluorescence; scaled to maximal ATP response, vehicle zero; activation, % at 3 µM; 360,000 compounds, 0.48% hits; in the data active means activation above about 15%;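 further: untransfected CHO-K1 host cells lacking M1 receptor as counterscreen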
M1 PAM parental: nonselective calcium activators in parental CHO-K1 cells, primary screen, counter-screen for M1 PAM project, cell-based, Fluo-8 calcium fluorescence, full deck, 1536-well; ATP EC20; 0% at ATP EC20, 100% at ATP max; activation, % at 3 µM; 360,000 compounds, 0.02% hits;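 active means activation above the run cutoff, the mean activation of all test compounds plus 3 SD, cut at about 40% in these data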;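 further: peak over basal fluorescence ratio in a 140 s read after ATP addition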
OX1R antag-1: antagonists of human orexin 1 receptor (OX1R); AID 485270, 2010; OX1R-expressing cells, FRET antagonist read-out; Orexin/Hypocretin receptor type 1 (Homo sapiens), O43613; inhibition, % at 6.6 µM; 330,000 compounds, 1.8% hits; in the data active means inhibition mostly above about 38%, no sharp cut-off; inactive means mostly below about 40%;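 further: 0% = agonist challenge alone and 100% = reference antagonist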
Target sequence (O43613 whole entry, looked up): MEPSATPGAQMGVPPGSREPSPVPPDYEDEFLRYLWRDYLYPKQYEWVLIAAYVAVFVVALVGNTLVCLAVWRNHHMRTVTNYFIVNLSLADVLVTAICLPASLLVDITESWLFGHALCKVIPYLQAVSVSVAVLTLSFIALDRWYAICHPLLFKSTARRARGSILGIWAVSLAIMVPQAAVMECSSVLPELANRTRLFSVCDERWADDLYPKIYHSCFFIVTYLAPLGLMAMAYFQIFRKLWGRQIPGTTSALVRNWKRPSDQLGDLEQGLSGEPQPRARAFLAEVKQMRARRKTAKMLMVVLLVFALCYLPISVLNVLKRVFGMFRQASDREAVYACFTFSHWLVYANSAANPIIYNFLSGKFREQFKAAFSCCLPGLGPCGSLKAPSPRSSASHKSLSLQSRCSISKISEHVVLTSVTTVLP
OX1R antag-2: OX1R (HCRTR1) antagonists, primary screen, fluorescence, CHO/OX1R cells, Fluo-8 calcium, orexin A. 330,000 compounds, 0.43% hits. inhibition, % at 5 µM. Orexin/Hypocretin receptor type 1 (Homo sapiens), O43613. Fluo-8 calcium fluorescence;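 active means inhibition above its plate's threshold, mean inhibition of all tested compounds on the plate plus 3 SD, cut at about 37% in these data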;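 further: 0% = orexin A challenge wells and 100% = SB-334867-A antagonist wells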
CHO-K1 Ca antag: nonselective inhibitor or artifact in parental CHO-K1 cells | ATP-induced calcium, Fluo-8 fluorescence | inhibition, % at 3 µM | 360,000 compounds, 0.6% hits;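 active means inhibition above a per-plate cutoff, the plate's mean sample inhibition plus 3 SD, cut at about 24% in these data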;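 further: 0% = DMSO plus EC80 ATP and 100% = DMSO alone without ATP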
CHO parental Ca: ATP-evoked calcium signal inhibitors, parental CHO, primary screen, counter-screen for OX1R antagonist project, cell-based, fluorescence, Fluo-8 calcium dye; parental CHO-K1, ATP-induced calcium, Fluo-8 fluorescence; inhibition, % at 5.6 µM; 330,000 compounds, 0.63% hits;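 active means inhibition above that plate's mean sample inhibition plus 3 SD, cut at about 26% in these data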;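 further: 0% = ATP-challenged DMSO wells and 100% = DMSO wells without ATP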
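Test system: parental CHO cells; detection: calcium-sensitive Fluo-8 fluorescence; evaluation: percent inhibition of calcium signal; also added: ATP as calcium-mobilizing challenge; repeats: one well per compound; control set: ATP-challenged DMSO wells low, unchallenged DMSO wells high; compound: single nominal dose of 5.6 µM per compound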
The depositor's hits bear a star; ! = not confirmed by another sample.

CCOc1ccccc1-c1nc(-c2ccc(NC(=O)Cc3ccc(OC)cc3)cc2)no1 was read as CHO-K1 Ca ag 0, M1 PAM parental -5, OX1R antag-1 22, OX1R antag-2 -5, CHO-K1 Ca antag -4 and CHO parental Ca 4.
`CN(C)c1ccc2c(c1)Sc1cc(N(C)C)ccc1N2C(=O)c1ccccc1` gave CHO-K1 Ca ag 1, M1 PAM parental -9, OX1R antag-1 33, OX1R antag-2 -6, CHO-K1 Ca antag -11 and CHO parental Ca 38*.
For Nc1ccc2c3c(cccc13)-c1ccccc1-2 the results were CHO-K1 Ca ag 35*, M1 PAM parental -12 and CHO-K1 Ca antag 38*.
`COc1ccc(CNC(=O)COC(=O)c2cc(-c3cccs3)nc3ccccc23)cc1OC` gave CHO-K1 Ca ag 4, M1 PAM parental 14, OX1R antag-1 48*, OX1R antag-2 10, CHO-K1 Ca antag 9 and CHO parental Ca -10.
`CCc1cccc2c(C(=O)Cn3nnc(-c4ccc(OC)c(OC)c4)n3)c[nH]c12` gave CHO-K1 Ca ag 9, M1 PAM parental 6, OX1R antag-1 45*, OX1R antag-2 69*, CHO-K1 Ca antag 14 and CHO parental Ca 42*.
For COc1ccccc1NC(=O)c1ccc(NC(=O)CSc2nc(N)cc(=O)[nH]2)cc1 the results were CHO-K1 Ca ag 0, M1 PAM parental -5, OX1R antag-1 6, OX1R antag-2 -15, CHO-K1 Ca antag -8 and CHO parental Ca -1.
`C/C(=N\NC(=O)CN1CCN(Cc2ccccc2)CC1)c1ccncc1` gave CHO-K1 Ca ag 2, M1 PAM parental -1, OX1R antag-1 5, OX1R antag-2 -12, CHO-K1 Ca antag -1 and CHO parental Ca -2.
`Cc1cc(C)c(CN2CCN(C(=O)Cn3cnc(C(=O)Nc4ccc(C)c(C)c4)n3)CC2)c(C)c1` gave CHO-K1 Ca ag 0, M1 PAM parental -12, OX1R antag-1 -1, OX1R antag-2 59*, CHO-K1 Ca antag 13 and CHO parental Ca 55*.
`CCN(C(=O)Cn1nc(C)c([N+](=O)[O-])c1C)C1CCS(=O)(=O)C1` (centres undefined) gave CHO-K1 Ca ag 0, M1 PAM parental -20, OX1R antag-1 3, OX1R antag-2 -5, CHO-K1 Ca antag 1 and CHO parental Ca -3.
For Cc1c(NC(=O)C(C)OC(=O)/C=C/c2ccc(OC(F)F)cc2)c(=O)n(-c2ccccc2)n1C (centres undefined) the results were CHO-K1 Ca ag -1, M1 PAM parental -8, OX1R antag-1 17, OX1R antag-2 -15, CHO-K1 Ca antag 3 and CHO parental Ca -11.
Screening Cc1cc(S(=O)(=O)NCCCN2CCOCC2)c(Cl)cc1Cl returned CHO-K1 Ca ag 2, M1 PAM parental 4, OX1R antag-1 1, OX1R antag-2 -11, CHO-K1 Ca antag -19 and CHO parental Ca 0.
For COc1ccc(Cn2c(=O)[nH]c3cc(OC)c(OC)cc3c2=O)cc1 the results were CHO-K1 Ca ag 6, M1 PAM parental 4, OX1R antag-1 4, OX1R antag-2 -24, CHO-K1 Ca antag -4 and CHO parental Ca -8.
For CN(C)c1c2ccccc2nc2c(F)c(F)c(F)c(F)c12 the results were CHO-K1 Ca ag 3, M1 PAM parental 21, OX1R antag-1 21, OX1R antag-2 -7, CHO-K1 Ca antag -8 and CHO parental Ca -10.
COc1cccc(-c2nc(NCc3ccco3)c3ccccc3n2)c1O was read as CHO-K1 Ca ag 0, M1 PAM parental 19, OX1R antag-1 29, OX1R antag-2 -20, CHO-K1 Ca antag -4 and CHO parental Ca -5.
C=CCn1nnnc1SCC(=O)Nc1cccc(C(F)(F)F)c1 was read as CHO-K1 Ca ag 1, M1 PAM parental 6, OX1R antag-1 1, OX1R antag-2 -7, CHO-K1 Ca antag 7 and CHO parental Ca -4.
Cc1cccc(-n2c(SCC(=O)N3CCCC3)nc3n[nH]c(C)c3c2=N)c1 was read as CHO-K1 Ca ag 0, M1 PAM parental 14, OX1R antag-1 36*, OX1R antag-2 12, CHO-K1 Ca antag -19 and CHO parental Ca -28.
For O=C(O)c1ccc(S(=O)(=O)c2ccc([N+](=O)[O-])cc2[N+](=O)[O-])cc1 the results were CHO-K1 Ca ag 0, M1 PAM parental 10, OX1R antag-1 57*, OX1R antag-2 -7, CHO-K1 Ca antag 17 and CHO parental Ca 1.
For Cc1ccc([C@H]2C(C(=O)O)=CC[C@@H](c3ccc(Cl)cc3)N2S(=O)(=O)c2ccc(C)cc2)cc1 the results were CHO-K1 Ca ag 1, M1 PAM parental 7, OX1R antag-1 39*, OX1R antag-2 37, CHO-K1 Ca antag -13 and CHO parental Ca -6.
CCCC[n+]1c2ccccc2cc2ccccc21 was read as CHO-K1 Ca ag 0, M1 PAM parental -20, OX1R antag-1 48*, OX1R antag-2 -12, CHO-K1 Ca antag -10 and CHO parental Ca -15.
COc1ccc2nc3ccccc3nc2c1N was read as CHO-K1 Ca ag 1, M1 PAM parental 13, OX1R antag-1 55*, OX1R antag-2 -17, CHO-K1 Ca antag -18 and CHO parental Ca -20.
For COc1ccccc1N=Nc1nc(-c2ccccc2)c(-c2ccccc2)[nH]1 the results were CHO-K1 Ca ag 0, M1 PAM parental -1, OX1R antag-1 66*, OX1R antag-2 0, CHO-K1 Ca antag 15 and CHO parental Ca 26.
`Cc1csc(=O)n1CC(=O)OCc1nnc(-c2ccc(Cl)cc2)o1` gave CHO-K1 Ca ag 0, M1 PAM parental -19, OX1R antag-1 17, OX1R antag-2 -23, CHO-K1 Ca antag 15 and CHO parental Ca -17.
`Cc1ccc2c(c1)c(N=O)c(O)n2Cc1ccc(Cl)cc1` gave CHO-K1 Ca ag 0, M1 PAM parental 7, OX1R antag-1 6, OX1R antag-2 -2, CHO-K1 Ca antag -4 and CHO parental Ca 36*.
For CCn1cc(C(=O)N[C@@H](C)C(=O)NCCCn2ccnc2)c(=O)c2cc3c(cc21)OCO3 the results were CHO-K1 Ca ag 0, M1 PAM parental 14, OX1R antag-1 11, OX1R antag-2 -2, CHO-K1 Ca antag -12 and CHO parental Ca -7.
For CC(=O)c1ccc(-c2ccc(C(=O)NCC(c3ccc(F)cc3)N3CCOCC3)o2)cc1 (centres undefined) the results were CHO-K1 Ca ag 14, M1 PAM parental 13, OX1R antag-1 28, OX1R antag-2 -30, CHO-K1 Ca antag -11 and CHO parental Ca -14.
Screening CCN(CCN(C)C)C(=O)c1ccc2c(c1NCCO)C(=O)c1ccccc1C2=O returned CHO-K1 Ca ag -1, M1 PAM parental -9, OX1R antag-1 75*, OX1R antag-2 -8, CHO-K1 Ca antag -4 and CHO parental Ca -9.
